Bioassay records from PubChem BioAssay.
Lmaj promast = reduces viability of Leishmania major promastigotes. inhibition, % at 10 µM. resazurin fluorescence viability. actives 9% (n = 200,000). AID 1063; in the data active = inhibition above about 50%;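 note: promastigotes grown with compound for 44 hours at 28 °C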
T cruzi repl = T. cruzi replication inhibition; T. cruzi beta-gal in NIH3T3, luminescence, 90 h; inhibition, % (no concentration beside the values); actives 1.4% (n = 300,000); AID 1885;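 active = mean inhibition across valid replicates above about 55%, limit read from the data; inconclusive = mean below that limit but half or more replicates reach it; inactive = mean below it, under half of replicates reach it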;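 note: signal also drops with host cell toxicity which is not excluded here; 0% = plate median of DMSO wells and 100% = zero luminescence signal; higher percent means less beta-gal luminescence so fewer parasites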
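Assay system: NIH/3T3 host cells with β-galactosidase reporter T. cruzi; input: 5,000 host fibroblasts per well; compound: single 50 nL compound addition per well in DMSO; timing: ≥90 h infection period, 3 h prior cell attachment; measured by: GalScreen β-gal luminescence, detergent lysis, 60 min; evaluation: percent inhibition of parasite-derived β-gal signal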
Mdm2 MdmX PPI = disrupts the human Mdm2-MdmX interaction; O15151+Q00987; SaOS-2 split-luciferase Mdm2/MdmX complementation, luminescence; inhibition, % at 8 µM; actives 3% (n = 330,000); AID 485346;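 active = inhibition of at least 50% at 8 µM in the primary screen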
Target sequence (O15151 whole entry, looked up): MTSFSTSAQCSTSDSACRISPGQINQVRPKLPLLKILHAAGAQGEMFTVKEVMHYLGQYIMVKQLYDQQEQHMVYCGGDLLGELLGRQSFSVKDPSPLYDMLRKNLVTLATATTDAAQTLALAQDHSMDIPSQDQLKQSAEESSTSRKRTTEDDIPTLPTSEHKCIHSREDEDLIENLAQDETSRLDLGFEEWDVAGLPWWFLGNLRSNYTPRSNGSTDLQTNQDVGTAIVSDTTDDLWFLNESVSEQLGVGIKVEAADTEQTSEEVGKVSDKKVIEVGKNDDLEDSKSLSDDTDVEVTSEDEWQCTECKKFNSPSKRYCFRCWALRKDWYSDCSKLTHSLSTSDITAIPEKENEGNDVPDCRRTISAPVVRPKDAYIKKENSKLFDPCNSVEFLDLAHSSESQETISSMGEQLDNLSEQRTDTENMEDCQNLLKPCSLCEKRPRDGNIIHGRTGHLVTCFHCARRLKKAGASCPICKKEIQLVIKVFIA
Target sequence (Q00987 whole entry, looked up): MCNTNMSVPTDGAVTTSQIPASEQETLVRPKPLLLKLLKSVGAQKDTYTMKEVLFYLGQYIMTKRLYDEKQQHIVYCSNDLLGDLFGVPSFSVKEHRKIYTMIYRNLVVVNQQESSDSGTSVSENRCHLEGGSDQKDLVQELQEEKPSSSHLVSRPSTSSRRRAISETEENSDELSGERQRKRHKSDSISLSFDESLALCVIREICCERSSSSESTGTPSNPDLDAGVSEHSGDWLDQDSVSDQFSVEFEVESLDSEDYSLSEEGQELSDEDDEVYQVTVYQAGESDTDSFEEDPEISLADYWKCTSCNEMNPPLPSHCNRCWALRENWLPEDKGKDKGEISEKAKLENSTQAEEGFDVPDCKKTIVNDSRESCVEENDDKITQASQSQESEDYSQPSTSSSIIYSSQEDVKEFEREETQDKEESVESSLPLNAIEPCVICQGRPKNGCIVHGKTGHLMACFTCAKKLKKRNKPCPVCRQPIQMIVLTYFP
Beta apoptosis = beta cell apoptosis inhibition | INS-1E cytokine-induced death, ATP luminescence, 48 h; percent of positive-control rescue, neutral wells zero | protection from apoptosis, % (test concentration not listed) | actives 0.8% (n = 300,000) | AID 435005;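 active = Every replicate reaches about 75%, or at least half do and their mean reaches it too, limit read from the data; inconclusive = At least half of replicates reach the limit but their mean does not; inactive = Under half of replicates reach the limit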;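 note: 0% = cytokine-treated negative control wells and 100% = positive control rescue; higher means more ATP so stronger rescue from cytokine killing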
CSC inhib = blocks cancer stem cells | cancer stem cell-like cells viability, luminescence | inhibition, % at 7.5 µM | actives 1.1% (n = 300,000); in the data active = inhibition above about 75%; inconclusive = no clear call, values can overlap the other calls; tested in HMLE shEcad cells
SKKanGAS inh = blocks kanamycin growth of S. pyogenes SKKanGAS strain. BacTiter-Glo, 6 h. inhibition, % at 7.5 µM. actives 1.3% (n = 300,000). AID 1662;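 active = mean replicate score, as percent of positive control median, at least 50; inconclusive = mean below 50 but one replicate at or above 50; inactive = mean and every replicate below 50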;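 note: strain carries kanamycin resistance gene driven by streptokinase promoter and grows in 40 µg/ml kanamycin; loss of luminescence reflects streptokinase promoter inhibition or plain growth inhibition; 0% = median of DMSO wells and 100% = positive control at its reference dose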
Mdm2-MdmX conf = confirmation of human Mdm2/MdmX interaction inhibitors. shares compounds with Mdm2 MdmX PPI. Mdm2-MdmX binding, luminescent assay. inhibition, % at 8 µM. actives 55% (n = 10,000); in the data active = inhibition above about 40%
FLuc counter = full-length luciferase inhibition in Mdm2/MdmX counter-screen; SaOS-2 full-length luciferase counterscreen, luminescence; actives 77% (n = 6,200); shares compounds with Mdm2 MdmX PPI; inhibition, % at 8 µM; AID 504607;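 active = mean inhibition at 8 µM reaching about 37%, which flags the compound as non-specific, limit read from the data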;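 note: p53-null SaOS-2 cells with luciferase driven by a doxycycline-inducible promoter; compound on cells about two nights before reading with doxycycline added after day one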
Starred values were filed as active, the others as inactive; ? = inconclusive; nt = not tested or not shown. Shown are actives, neighbours in structure and some others; about 9.4% of the full set was active somewhere.

SMILES	Lmaj promast	T cruzi repl	Mdm2 MdmX PPI	Beta apoptosis	CSC inhib	SKKanGAS inh	Mdm2-MdmX conf	FLuc counter
O=C(O)c1ccccc1SCCS(=O)(=O)c1ccc(Cl)cc1Cl	nt	-8	-1	-2	-5	2	nt	nt
NC1=NC[C@H](c2ccccc2)N1CCCCC1CCCCC1	nt	50	51*	38	0	-1	28	nt
Cc1ccc(NC(=O)CSc2nnc(C3CC3)n2CC2CCCO2)c(C)c1 (stereo not given)	nt	-4	19	-7	6	-7	nt	nt
Nc1nc(N)nc(-c2ccccc2O)n1	-1	-11	17	-30	-14	7	nt	nt
CC(=O)Nc1ccc(NC(=O)C23CC4CC(C2)CC(n2cnc(Br)n2)(C4)C3)cc1	0	-12	10	-2	-12	-3	nt	nt
Cc1nn(C(C)(C)C)c(C)c1/C=N/OC(=O)Nc1ccc(Cl)cc1	nt	9	95*	-3	13	-4	93*	57*
N#Cc1ccc(NC(=O)Nc2ccc(Oc3ccc(NC(=O)Nc4ccc(C#N)cc4)cc3)cc2)cc1	nt	61*	60*	21	44	22	74*	35
COc1ccc(N=C2S/C(=C\c3ccc(Cl)c([N+](=O)[O-])c3)C(=O)N2CCN(C)C)cc1	nt	65*	100*	0	105*	14	67*	14
CCN(C(=O)C(C)Cl)c1ccccc1 (stereo not given)	-6	-14	-2	-4	25	0	nt	nt
COc1ccc(/C=N/NC(=O)CCn2c3ccccc3c3ccccc32)cc1O	-9	-15	53*	32	57	16	58*	60*
COc1ccc(C2C(Oc3ccccc3)C(=O)N2c2ccc(C)c(C)c2)cc1OC (stereo not given)	13	30	7	5	11	-1	nt	nt
O=C(CBr)c1ccc([N+](=O)[O-])c(CS(=O)(=O)c2ccc(Cl)cc2)c1	nt	-24	-4	-2	12	5	nt	nt
CCc1nc2ccccc2n1Cc1ccccc1F	13	-7	27	-6	-6	-12	nt	nt
Cc1sc2nc(C(C)C)nc(SCC(=O)N3c4ccccc4CC3C)c2c1C (stereo not given)	94*	18	56*	-3	31	33	27	nt
O=C(Sc1cccc2cccnc12)c1ccc(F)cc1	100*	nt	93*	nt	nt	nt	95*	15
O=C(OCC(=O)N1CCOCC1)c1cc(=O)[nH]c2ccccc12	nt	nt	14	-2	-11	nt	nt	nt
COc1cc([C@@H]2c3cc4c(cc3[C@@H](O)[C@@H](CO)[C@@H]2CO)OCO4)cc(OC)c1O[Si](C)(C)C(C)(C)C	nt	27	53*	-7	58	16	4	nt
Cc1cccc(CS(=O)(=O)c2ncc(Cl)c(C(=O)NCc3ccc4c(c3)OCO4)n2)c1	nt	-14	60*	24	-17	-8	64*	16
Cc1noc(C)c1COc1ccc(CC(=O)NCc2ccccc2)cc1	7	-50	42	22	58	-3	nt	nt
Nc1nnc(CC(=O)N/N=C/c2ccc(-c3ccc(Cl)cc3Cl)o2)s1	nt	-10	68*	0	2	-20	34	83*
Cc1cccc2c1cnn2C(=O)Nc1ccccc1Cl	nt	3	-65	-2	1	4	nt	nt
Cc1ccc(CS(=O)(=O)c2ccccc2-c2nnc(-c3ccc(Cl)cc3)o2)cc1	-7	-13	55*	-1	0	10	18	nt
O=C(Nc1cccc(-c2csc(Nc3ccc(Cl)cc3)n2)c1)c1cccc(C(F)(F)F)c1	nt	44	58*	35	-18	44	-6	nt
NC1=NC2(CCCCC2)N=C(Nc2ccc(F)cc2F)N1	-2	-1	2	-1	-4	-2	nt	nt
NC(=O)C1=C[C@H](C2CCCCC2)C[C@H](OCc2ccc(CO)cc2)O1	-5	-14	-103	-9	-4	2	nt	nt
SMILES	Lmaj promast	T cruzi repl	Mdm2 MdmX PPI	Beta apoptosis	CSC inhib	SKKanGAS inh	Mdm2-MdmX conf	FLuc counter
O=C(c1cc2sccc2n1Cc1ccccc1)N1CCc2ccccc21	10	15	30	7	10	6	nt	nt
O=C(CSc1ccc2c(c1)OCCO2)Nc1ccc(Br)cn1	nt	1	64*	-5	nt	0	19	nt
O=C(COc1nncc2ccccc12)NCC(F)(F)F	-5	-6	17	-2	1	0	nt	nt
CCC1=NN(C(=O)c2ccc(C)cc2)C(O)(c2ccc(Br)cc2)C1 (stereo not given)	-7	-11	6	nt	nt	-4	nt	nt
Cc1ccnc(NC(=O)CCCOc2cc(=O)n(C)c3ccccc23)c1	14	-3	75*	34	38	-1	84*	117*
COc1ccc(S(=O)(=O)NCc2ccccn2)cc1NC(=O)c1ccccc1C	nt	-9	52*	nt	-6	-4	71*	63*
COc1cc([C@@H]2c3cc4c(cc3[C@@H](O[C@@H]3O[C@@H]5CO[C@@H](C)O[C@H]5[C@H](O)[C@H]3O)[C@H]3COC(=O)[C@H]23)OCO4)cc(OC)c1O	nt	-18	78*	11	64	5	60*	32
COc1cc([C@@H]2c3cc4c(cc3[C@H](O)[C@H]3COC(=O)[C@H]23)OCO4)cc(OC)c1OC	8	13	75*	nt	59	-3	54*	126*
CC(C)(C)NC(=O)CC1C(=O)NCCN1Cc1c(F)cccc1Cl (stereo not given)	-6	-8	2	-1	-7	-10	nt	nt
COc1cccc(/C=N/Nc2ncnc3c2ncn3Cc2ccccc2)c1O	88*	34	82*	nt	-12	14	82*	63*
CC(C)(C)N(Cc1cc2ccccc2[nH]c1=O)C(=O)C1CCCCC1	13	-12	62*	-4	5	-9	64*	89*
COc1ccc(-c2cc(-c3ccccc3)c(C#N)c(S(C)(=O)=O)n2)cc1	98*	20	90*	-1	-1	11	-24	nt
